# Bioassay records from PubChem.
# SKN-1 inh: blocks SKN-1 activity in C. elegans; C. elegans VP596 Pgst-4::GFP/RFP ratio, acrylamide-induced, 24 h; inhibition, % at 21.8 µM; 0.49% of 360,000 active; AID 624304;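 active = interference check ratio from 0.5 to 1.5 plus GFP to RFP signal ratio inhibition reaching or exceeding a fixed threshold, cut at about 30% in these data, passing the limit was not always enough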
# MPTP block: blocks calcium-induced mitochondrial swelling; isolated mouse mitochondria, Ca2+ swelling absorbance, 30 min; inhibition, % at 10 µM; 1.4% of 360,000 active; AID 602449;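 active = inhibition of 50% or more, scaled per plate between neutral and stimulator controls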
# MT1-MMP act inh: inhibitors of human MT1-MMP activation; P50281; HT1080 RFP-PRO-GFP cells, GFP/RFP ratio fluorescence, overnight; percent of plate control window, DMSO zero; GFP/RFP ratio change, % at 20 µM; 0.061% of 360,000 active;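 active = GFP/RFP ratio change of at least 30% with cell ATP level not reduced by more than half and red fluorescence within 50% of control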
#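 Test system: HT1080 cells expressing an RFP-PRO-GFP fluorescent reporter construct / Compound dosing: single-point 20 µM compound, 1% DMSO / Schedule: cells overnight before dosing, compound overnight, 37 °C, 5% CO2 / Evaluation: GFP/RFP fluorescence ratio / Control set: DMSO and RFP-L50D-GFP cell wells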
# ATG4B inh: blocks human ATG4B protease cleavage of LC3 substrate; Q9Y4P1; ATG4B cleavage of LC3-PLA2, NBD-HPC fluorescence, 1 h; inhibition, % at 8.33 µM; 0.51% of 340,000 active; AID 504462; in the data active = inhibition above about 40%
# Target sequence (Q9Y4P1 whole entry, looked up): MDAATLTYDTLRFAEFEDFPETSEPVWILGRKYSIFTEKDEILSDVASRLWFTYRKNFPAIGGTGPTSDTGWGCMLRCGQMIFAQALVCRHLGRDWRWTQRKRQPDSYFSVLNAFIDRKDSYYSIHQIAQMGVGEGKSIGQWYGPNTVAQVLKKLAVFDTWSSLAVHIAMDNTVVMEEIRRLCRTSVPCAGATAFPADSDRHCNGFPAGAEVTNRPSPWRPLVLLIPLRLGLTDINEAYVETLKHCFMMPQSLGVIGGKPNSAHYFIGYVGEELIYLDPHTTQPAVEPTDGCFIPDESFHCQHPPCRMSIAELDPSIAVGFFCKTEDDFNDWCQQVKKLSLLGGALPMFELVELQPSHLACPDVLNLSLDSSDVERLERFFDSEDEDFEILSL
# Rh123 counter: membrane potential counter-screen of mitochondrial pore inhibitors; isolated mitochondria, Rhodamine 123 fluorescence; AID 624504; inhibition, % at 10 µM; 78% of 5,000 active; shares compounds with MPTP block; in the data active = inhibition above about 22%
# MPTP swell DR: dose response confirmation of mitochondrial permeability transition pore inhibitors | shares compounds with MPTP block | isolated mitochondria swelling, absorbance | IC50, µM | 58% of 780 active | AID 651561; in the data active = IC50 below about 20 µM
# MPTP counter DR: MPTP inhibitor counter-screen activity, dose response | shares compounds with MPTP block | isolated mitochondria counterscreen, fluorescence read-out | IC50, µM | 49% of 780 active | AID 651564; in the data active = IC50 below about 80 µM
# Hits are given with their value; 0 = inactive; - = no result given. Shown are actives, neighbours in structure and some others; about 2.3% of the full set was active somewhere.
SMILES,SKN-1 inh,MPTP block,MT1-MMP act inh,ATG4B inh,Rh123 counter,others
CSc1nc2ccc(NS(=O)(=O)c3ccc(Br)s3)cc2s1,0,84,0,0,75,
Cc1ccc(OCC(=O)N/N=C/C=C/c2ccco2)cc1C,0,0,0,0,-,
O=C(CSCc1ccccc1)NNC(=S)Nc1cccc(Cl)c1Cl,0,92.2,0,0,102.8,
C=CCOc1c(Cl)cc(CNCCCN2CCOCC2)cc1OC,0,0,0,0,-,
O=S(=O)(c1ccc(Cl)cc1)N1CCN(C(=S)Nc2ccc(F)c(Cl)c2)CC1,0,85,0,0,88,
O=C(Nc1ccc(Br)cc1)/C(=C/c1cccc([N+](=O)[O-])c1)NC(=O)C1CCCCC1,0,90,0,0,84,
Cc1ccc(OCCC(=O)N(CC(=O)Nc2ccccc2C(F)(F)F)Cc2ccco2)cc1,0,0,0,0,-,
COc1cccc2sc(N(CCN(C)C)C(=O)c3ccc(S(=O)(=O)N4CCCC4)cc3)nc12,0,0,0,0,-,
CCOC(=O)CNNC(=O)Nc1ccc(Cl)c(Cl)c1,0,68.8,0,0,64.6,
C=CCn1c(SCC(=O)O)nc2sc(CC)cc2c1=O,0,0,0,0,-,
Fc1ccc(CSc2nsc(SCc3ccc(F)cc3)n2)cc1,0,0,0,0,-,
O=C1Nc2ccccc2C1=Nc1ccccc1-c1ccccc1,0,0,0,0,-,
CC(=O)Nc1ccccc1OCC(=O)c1cc(C)n(Cc2cccs2)c1C,0,100,0,0,94,
COC(=O)c1ccc(C)c(NC(=S)NCc2ccc(Cl)cc2)c1,0,0,0,0,-,
CC(C)S(=O)(=O)c1csc(NC(=O)Nc2cc(Cl)ccc2Cl)c1Cl,0,86,0,0,76,
CCCN1C(=O)/C(=C/c2ccc(C)o2)SC1=Nc1ccc(OC)cc1,0,64,0,0,0,MPTP swell DR=0;MPTP counter DR=0
COc1cc(NS(=O)(=O)c2ccc(C)cc2C)cc(OC)c1OC,0,84,0,0,72,
CCOC(=O)C(C)Sc1ccc2nnc(CCNS(=O)(=O)c3ccccc3)n2n1 (stereo unspecified),0,0,0,0,-,
Cc1cccc(-n2ncc3c2CCCC3NC(=O)c2ccncc2)c1C (stereo unspecified),0,86,0,-,90,
Cc1ccc(CSC(Nc2ccc(F)cc2)=C(C#N)C#N)cc1,0,95,0,0,93,
CC(NC(=O)c1c(Cl)cnn1C)C1CCCO1 (stereo unspecified),0,0,0,0,-,
COc1ccc(-c2nc(-c3ccc4c(c3)OCO4)[nH]c2-c2ccc(OC)cc2)cc1,0,69,0,0,69,
COc1cc(NC(=S)Nc2ccc(OC(F)F)cc2)cc(OC)c1,0,80,0,0,76,
O=C(O)[C@H](Cc1ccccc1)N1Cc2ccccc2C1=O,0,0,0,0,-,
CCCCCCc1cc2cc(-c3nnc(-c4ccccc4O)o3)c(=O)oc2cc1O,57.2,103.9,0,0,0,
SMILES,SKN-1 inh,MPTP block,MT1-MMP act inh,ATG4B inh,Rh123 counter,others
COC(=O)c1cc([N+](=O)[O-])c(C)c(C)n1,0,54,0,-,0,MPTP swell DR=0;MPTP counter DR=0
CSCCC(NC(=O)c1ccccc1)C(=O)NCCc1ccc2c(c1)OCCO2 (stereo unspecified),0,0,0,0,-,
Cc1ccc(Sc2cc(NCCCO)c([N+](=O)[O-])c3nonc23)cc1,0,72,0,0,34,
FC(F)(F)c1nc(SCc2ccc(Cl)cc2Cl)n[nH]1,0,63,0,0,90,
CC1CCCC(NC(=O)c2ccc3c(=O)n(CC4CCCO4)c(=O)[nH]c3c2)C1C (stereo unspecified),0,0,0,0,-,
CCOC(=O)c1cn[nH]c1NC(=S)Nc1ccc(OC)cc1,0,0,0,0,-,
CCOc1ccc(Nc2nc(Cc3nnc(SCC(=O)c4ccc(C)c(C)c4)o3)cs2)cc1,0,83,0,0,74,
Cc1sc(NC(=O)CN2CCCC2)nc1-c1ccc2c(c1)CCN2C(=O)c1cccc(F)c1,0,59,0,0,0,MPTP swell DR=0;MPTP counter DR=35
COc1ccc(N(CC(=O)NCc2ccc3c(c2)OCO3)S(=O)(=O)c2ccc(O)c(C(=O)O)c2)cc1,0,0,0,0,-,
Cc1ccc(NC(=O)c2ccccc2NS(=O)(=O)c2ccc(Cl)s2)cc1,0,68,0,0,76,
COc1cccc(N2C(=O)CN(Cc3cc(OC)c(OC)c(OC)c3)C2=S)c1,0,0,0,0,-,
Cc1cc(C)c2sc(N(CCCN(C)C)C(=O)c3ccc(S(=O)(=O)N(C)C4CCCCC4)cc3)nc2c1,0,77,0,0,0,
O=C(Nc1nc(-c2cc(Cl)sc2Cl)cs1)c1cccs1,0,0,0,0,-,
Cc1ccc(-c2nsc(SCC(=O)Nc3ccc4c(c3)OCO4)n2)cc1,0,96,0,0,89,
CC(C)Nc1nc(Nc2ccccc2Cl)c2sccc2n1,0,0,0,-,-,
CC(=O)c1cccc(NS(=O)(=O)c2ccc(N/C=C/C(=O)c3ccc(F)cc3)cc2)c1,0,108,0,0,94,
Cc1[nH]n(-c2ncc(-c3ccc(Cl)cc3)s2)c(=O)c1C(c1ccc(Cl)cc1)C(C#N)C#N (stereo unspecified),0,97.9,0,0,0,
O=C(CSc1nnc(Cn2nnc3ccccc32)o1)N(Cc1ccc(Cl)cc1)c1ccccc1,0,96,0,0,103,
CC1CC(C)CN(S(=O)(=O)c2cccc3nsnc23)C1 (stereo unspecified),0,0,0,0,-,
COc1ccc(C(=O)N/C(=C/c2ccccc2F)C(=O)NCCN2CCOCC2)cc1OC,0,0,0,0,-,
O=C(Nc1nnc(C(F)(F)F)s1)c1c(F)cccc1F,0,0,0,0,-,
Cc1ccc2c(c1)C1CN(C)CCC1N2C(=O)Nc1ccc(Cl)cc1 (stereo unspecified),0,87,0,0,94,
Cc1ccc(Cl)cc1NC(=S)NCCCSC1CCCCC1,0,99,0,0,91,
CCN(c1ccccc1)S(=O)(=O)c1cc(C(=O)Nc2cccc(Cl)c2)ccc1F,0,95,0,0,69,
CCc1ccc(CN(C)C(=O)C2CCC(=O)N(Cc3ccccn3)C2)cc1 (stereo unspecified),0,0,0,0,-,
SMILES,SKN-1 inh,MPTP block,MT1-MMP act inh,ATG4B inh,Rh123 counter,others
CCOc1ccccc1CN1[C@@H](c2ccc(OC)cc2)CC(C(=O)OC)(C(=O)OC)[C@H]1c1ccccc1,0,0,0,-,-,
CCNC(=O)Nc1cc(S(=O)(=O)Nc2ccc(OC)cc2)ccc1N1CCOCC1,0,94,0,0,93,
CCN(Cc1ccccc1)S(=O)(=O)c1ccc(C(=O)N(CCCN(C)C)c2nc3ccc(F)cc3s2)cc1,0,0,0,0,-,
CN(C)c1cccc(CNC(=O)c2ccc3sc([C@@H]4O[C@H](CO)[C@H](O)[C@H](O)[C@H]4O)nc3c2)c1,0,0,0,-,-,
CCCCC#Cc1ccc(C(=O)NNC(=O)Nc2cc(Cl)cc(Cl)c2)o1,0,79,0,0,77,
CC(C)(O)C(=O)NNC(=S)Nc1cccc(C(F)(F)F)c1,0,0,0,0,-,
Cc1csc2c(N3CCN(C(=O)Nc4ccc(Cl)c(Cl)c4)CC3)ncnc12,0,88,0,0,80,
